Measured values as given in ChEMBL document CHEMBL5321288, “Proteolytically Stable Diaza-Peptide Foldamers Mimic Helical Hot Spots of Protein-Protein Interactions and Act as Natural Chaperones” (J Med Chem, 2023).
Activity calls are given as the source filed them. No cut-off for these calls is given here. Starred links: 1 amine or outer side, 2 acyl side, 3 side chain; linkers in the order of their positions; H or OH if unused. Non-standard residues stand in square brackets, D forms with d. Residues, ends and D or L forms follow the SMILES beside them. *: point of attachment. X3 = C[C@H](O)CN(N[*:1])C(=O)NN(CCCCN)C(=O)[*:2]; X2 = CC(C)CN(NC(=O)N(C)N[*:1])C(=O)[*:2]; X1 = C[C@H](O)CN(N)C(=O)NN(CCCCN)C(=O)*

Columns and labels:
[1] = molecular target: Amyloid-beta precursor protein (Homo sapiens) (UniProt P05067); assay: Inhibition of Amyloid beta (1 to 42) (unknown origin) aggregation assessed as extension of time of the half aggregation at 10 to 1 ratio of compound to amyloid beta (1 to 42) incubated for 48 hrs fluorescence-detected ThT-binding assay; set-up: scale not given: the % may be the effect or the level left
Amyloid-beta precursor protein (Homo sapiens), sequence (P05067 whole entry): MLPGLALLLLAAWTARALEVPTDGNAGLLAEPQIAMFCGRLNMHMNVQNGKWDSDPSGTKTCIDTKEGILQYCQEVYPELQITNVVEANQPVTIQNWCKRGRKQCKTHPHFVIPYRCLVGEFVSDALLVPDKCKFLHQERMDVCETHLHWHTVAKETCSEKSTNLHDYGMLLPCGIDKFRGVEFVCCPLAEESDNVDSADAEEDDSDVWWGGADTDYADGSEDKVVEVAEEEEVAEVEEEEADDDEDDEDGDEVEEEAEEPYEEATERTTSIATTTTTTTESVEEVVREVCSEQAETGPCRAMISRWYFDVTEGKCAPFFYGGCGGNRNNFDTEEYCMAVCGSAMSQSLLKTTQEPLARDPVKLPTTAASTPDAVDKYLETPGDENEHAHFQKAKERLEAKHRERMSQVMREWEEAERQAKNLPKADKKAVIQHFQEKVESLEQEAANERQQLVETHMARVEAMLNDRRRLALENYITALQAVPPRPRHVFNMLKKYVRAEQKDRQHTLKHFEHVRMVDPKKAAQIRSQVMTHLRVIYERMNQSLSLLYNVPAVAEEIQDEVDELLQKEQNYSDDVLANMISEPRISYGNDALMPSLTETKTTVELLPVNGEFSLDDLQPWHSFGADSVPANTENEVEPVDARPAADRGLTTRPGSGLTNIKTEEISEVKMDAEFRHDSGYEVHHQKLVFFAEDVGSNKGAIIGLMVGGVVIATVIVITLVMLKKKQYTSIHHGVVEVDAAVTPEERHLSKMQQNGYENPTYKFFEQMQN

[2] = molecular target: Amyloid-beta precursor protein (Homo sapiens) (UniProt P05067); assay: Inhibition of Amyloid beta (1 to 42) (unknown origin) aggregation assessed as reduction in experimental fluorescence platea at 10 to 1 ratio of compound to amyloid beta (1 to 42) incubated for 48 hrs fluorescence-detected ThT-binding assay; set-up: scale not given: the % may be the effect or the level left
[3] = molecular target: T1, Islet amyloid polypeptide (Homo sapiens) (UniProt P10997); assay: Inhibition of hIAPP aggregation assessed as ThT fluorescence intensity at 10 to 1 ratio of compound to hIAPP by ThT fluorescence spectroscopy
T1 sequence (whole entry): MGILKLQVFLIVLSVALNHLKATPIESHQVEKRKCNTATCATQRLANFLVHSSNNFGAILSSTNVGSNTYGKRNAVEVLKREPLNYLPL

[4] = Apparent permeability of the compound in apical to basolateral side in rat blood-brain barrier model at 10 uM; assay type: ADME, tissue-based; conditions: not told
How it was run: (§1)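 Rat in vitro BBB model; peptide applied at 5 or 10 μM, co-incubated with Lucifer yellow as integrity standard, solutions in low-binding tubes. Transport measured apical-to-basal and basal-to-apical, in triplicate. Apical and basal samples quantified by LC-MS/MS to give apparent permeability (Papp).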

[5] = Cytotoxicity against rat brain endothelial cells assessed as viability at 1 to 100 ug/ml measured after 1 hr by MTT assay; assay type: toxicity, cell-based; conditions: endothelial cell, dose 1-100 µg/ml
[6] = Apparent permeability of the compound in apical to basolateral side in rat blood-brain barrier model at 5 uM; assay type: ADME, tissue-based; conditions: not told; how it was run: as §1
[7] = molecular target: Amyloid-beta precursor protein (Homo sapiens) (UniProt P05067); assay: Inhibition of Amyloid beta (1 to 42) (unknown origin) fibril formation assessed as decrease in factor of rate constants of secondary nucleation(k2)/elongation(K+) at 10 to 1 ratio of compound to amyloid beta (1 to 42) incubated for 48 hrs ThT assay
Homo sapiens = species: Homo sapiens; assay: Inhibition of Amyloid beta (1 to 28) (unknown origin) fibril formation assessed as ratio of alpha-helical to beta strand at 125 uM measured upto 5 hrs by CD spectra analysis (reference value: 0.39)
How it was run: (§2)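 CD at 25 °C, 195–250 nm, 0.1 cm cell, 50 nm/min, 0.1 nm resolution, five scans averaged. Aβ1-42 or Aβ1-28 at 25 μM with inhibitor at 125 μM, spectra taken at time points up to 5 h. Buffer or inhibitor spectrum subtracted, then smoothing. Secondary structure from 200–250 nm by BeStSel deconvolution.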

[8] = molecular target: Amyloid-beta precursor protein (Homo sapiens) (UniProt P05067); assay: Inhibition of Amyloid beta (1 to 42) (unknown origin) fibril formation assessed as decrease in parallel beta sheet content at 125 uM measured upto 5 hrs by CD analysis; how it was run: as §2
[9] = molecular target: Amyloid-beta precursor protein (Homo sapiens) (UniProt P05067); assay: Inhibition of Amyloid beta (1 to 42) (unknown origin) fibril formation assessed as decrease in factor of rate constants of secondary nucleation(k2)/elongation(K+) at 1 to 1 ratio of compound to amyloid beta (1 to 42) incubated for 48 hrs ThT assay
[10] = Plasma stability in human plasma assessed as degraded peptide at 1 uM measured after 2 hrs by UPLC-MS/MS analysis; assay type: ADME, cell-free
How it was run: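 Compound at 1 μM in human plasma at 37 °C, duplicate. Sampled at 0, 15, 30, 45, 60 and 120 min. Analysed by reversed-phase UPLC, C18 at 40 °C, 4 min gradient of 0.1% formic acid in water/acetonitrile.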

Row | Activity [1] [%] | Activity [2] [%] | inhibition [3] | Compound | also measured
1 | 59 | 30 |  | CC(=O)N[C@H](C(=O)N[C@@H](CCCCN)C(=O)N[C@@H](CO)C(=O)N[C@@H](Cc1ccc(O)cc1)C(=O)N[C@@H](Cc1c[nH]c2ccccc12)C(=O)N[C@@H](CCCCN)C(=O)NN(C)C(=O)NN(CC(C)C)C(=O)NCC(N)=O)[C@@H](C)O (Ac-TKSYWK[X2]G-NH2) | 
2 | 107 | 36 |  | CC(=O)NN(C[C@H](C)O)C(=O)NN(CCCCN)C(=O)N[C@@H](CO)C(=O)N[C@@H](Cc1ccc(O)cc1)C(=O)N[C@@H](Cc1c[nH]c2ccccc12)C(=O)N[C@@H](CCCCN)C(=O)N[C@@H](C)C(=O)N[C@@H](CC(C)C)C(=O)NCC(N)=O (Ac-[X3]SYWKALG-NH2) | 
3 | 30 | 41 | inactive | CC(=O)NN(C[C@H](C)O)C(=O)NN(CCCCN)C(=O)N[C@@H](CO)C(=O)N[C@@H](Cc1ccc(O)cc1)C(=O)N[C@@H](Cc1c[nH]c2ccccc12)C(=O)N[C@@H](CCCCN)C(=O)NN(C)C(=O)NN(CC(C)C)C(=O)NCC(N)=O (Ac-[X3]SYWK[X2]G-NH2) | 
4 | 36 | 60 |  | CC(C)CN(NC(=O)N(C)NC(=O)[C@H](CCCCN)NC(=O)[C@H](Cc1c[nH]c2ccccc12)NC(=O)[C@H](Cc1ccc(O)cc1)NC(=O)[C@H](CO)NC(=O)[C@H](CCCCN)NC(=O)[C@@H](N)[C@@H](C)O)C(=O)NCC(N)=O (H-TKSYWK[X2]G-NH2) | 

The next lines start with the compound.

Row | Compound | Activity [1] [%] | Activity [2] [%] | inhibition [3] | also measured
5 | CC(=O)NN(C[C@H](C)O)C(=O)NN(CCCCN)C(=O)N[C@@H](CO)C(=O)NN(Cc1ccc(O)cc1)C(=O)NN(CCc1c[nH]c2ccccc12)C(=O)N[C@@H](CCCCN)C(=O)NN(C)C(=O)NN(CC(C)C)C(=O)NCC(N)=O | 42 | 41 |  | 
6 | CC(=O)NN(C[C@H](C)O)C(=O)NN(CCCCN)C(=O)N[C@@H](CO)C(=O)NN(Cc1ccc(O)cc1)C(=O)NN(CCc1c[nH]c2ccccc12)C(=O)N[C@@H](CCCCN)C(=O)N[C@@H](C)C(=O)N[C@@H](CC(C)C)C(=O)NCC(N)=O | 72 | 62 |  | 
7 | CC(=O)N[C@H](C(=O)N[C@@H](CCCCN)C(=O)N[C@@H](CO)C(=O)NN(Cc1ccc(O)cc1)C(=O)NN(CCc1c[nH]c2ccccc12)C(=O)N[C@@H](CCCCN)C(=O)NN(C)C(=O)NN(CC(C)C)C(=O)NCC(N)=O)[C@@H](C)O | 34 | 55 |  | 
8 | CC(=O)N[C@H](C(=O)N[C@@H](CCCCN)C(=O)N[C@@H](CO)C(=O)NN(Cc1ccc(O)cc1)C(=O)NN(CCc1c[nH]c2ccccc12)C(=O)N[C@@H](CCCCN)C(=O)N[C@@H](C)C(=O)N[C@@H](CC(C)C)C(=O)NCC(N)=O)[C@@H](C)O | 102 | 56 |  | 
9 | CC(C)C[C@H](NC(=O)[C@H](C)NC(=O)[C@H](CCCCN)NC(=O)[C@H](Cc1c[nH]c2ccccc12)NC(=O)[C@H](Cc1ccc(O)cc1)NC(=O)[C@H](CO)NC(=O)N(CCCCN)NC(=O)N(N)C[C@H](C)O)C(=O)NCC(N)=O (X1-SYWKALG-NH2) | 193 | 54 | inactive | 
10 | CC(C)CN(NC(=O)N(C)NC(=O)[C@H](CCCCN)NC(=O)[C@H](Cc1c[nH]c2ccccc12)NC(=O)[C@H](Cc1ccc(O)cc1)NC(=O)[C@H](CO)NC(=O)N(CCCCN)NC(=O)N(N)C[C@H](C)O)C(=O)NCC(N)=O (X1-SYWK[X2]G-NH2) | 254 | 57 | inactive | Papp A→B at 10 µM [4]: 0.677 ×10⁻⁶ cm/s; Activity [5]: Non-Toxic; Papp A→B at 5 µM [6]: 0.839 ×10⁻⁶ cm/s; Ratio [7]: 1e+09; Ratio (Homo sapiens): 2.16; inhibition [8]: Active; Ratio [9]: 10; metabolised at 2 h, 1 µM [10]: 6%
11 | H-TKSYWKALG-NH2 | 209 | 59 | inactive | Ratio [7]: 100; Ratio (Homo sapiens): 0.66; inhibition [8]: Active; inhibition [9]: inactive; metabolised at 2 h, 1 µM [10]: 99%
